Results: ChEMBL document CHEMBL1255401, “Penicillin sulfone inhibitors of class D beta-lactamases” (Antimicrob Agents Chemother, 2010)
pKi: −log10 of the molar value.

Assays:
[1] = Inhibition of Beta-lactamase OXA-10 expressed in Escherichia coli BL21 (DE3) by nitrocefin hydrolysis assay
Summary of the method: (§1)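 Competition assay at room temperature in 50 mM sodium phosphate with 20 mM bicarbonate, run in triplicate. Enzyme at 11 nM, reporter substrate 50 μM nitrocefin, inhibitor at 4 μM to 9 mM depending on inhibitor and enzyme. Initial velocities taken immediately after mixing, 1/v plotted against [I] and fitted linearly. Ki obtained as y-intercept divided by slope.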

[2] = Inhibition of Beta-lactamase OXA-14 expressed in Escherichia coli BL21 (DE3) by nitrocefin hydrolysis assay; summary of the method: as §1
[3] = Inhibition of Beta-lactamase OXA-1 expressed in Escherichia coli BL21 (DE3) by nitrocefin hydrolysis assay; summary of the method: as §1
[4] = Inhibition of Beta-lactamase OXA-17 expressed in Escherichia coli BL21 (DE3) by nitrocefin hydrolysis assay; summary of the method: as §1
Escherichia coli = experiment: Antibacterial activity against Escherichia coli DH10B harboring RGN238 plasmid containing Beta-lactamase OXA-1 at 4 ug/ml in presence of increasing concentrations of piperacillin by broth agar dilution assay; format: functional
Summary of the method: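 Lysogeny broth agar dilution MIC on E. coli DH10B carrying plasmid RGN238 with blaOXA-1. Piperacillin tested at increasing concentrations with the inhibitor held at a constant 4 μg/ml. Plates inoculated by Steers replicator with 10 μl of a diluted overnight culture containing 10^4 CFU.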

[5] = Inhibition of Beta-lactamase OXA-24/40 expressed in Escherichia coli BL21 (DE3) by nitrocefin hydrolysis assay; summary of the method: as §1
[6] = Ratio of Kcat to Km for Beta-lactamase OXA-1 expressed in Escherichia coli BL21 (DE3)
Summary of the method: (§2)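 OXA-1 from E. coli BL21(DE3) with pET 12a(+) blaOXA-1, IPTG-induced (0.2 mM), released with lysozyme/EDTA, purified by preparative isoelectric focusing. Continuous spectrophotometric hydrolysis assays of oxacillin, ampicillin, nitrocefin and cephaloridine at room temperature in 50 mM sodium phosphate with 20 mM bicarbonate, run in triplicate. Initial rates versus substrate concentration fitted to give kcat, Km and kcat/Km.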

[7] = Activity of Beta-lactamase OXA-1 expressed in Escherichia coli BL21 (DE3); summary of the method: as §2

SMILES: C[C@]1(COC(=O)Cc2ccc(O)c(O)c2)[C@H](C(=O)O)N2C(=O)/C(=C/c3ccccn3)[C@H]2S1(=O)=O
- pKi [1]: 5.10
- pKi [2]: 5.85
- pKi [3]: 6.15
- pKi [4]: 6.70
- MIC (Escherichia coli): 128 µg/mL
- pKi [5]: 6.19

SMILES: CC(=O)OC[C@@]1(C)[C@H](C(=O)O)N2C(=O)/C(=C/c3ccccn3)[C@H]2S1(=O)=O
- pKi [1]: 4.77
- pKi [2]: 5.40
- pKi [3]: 5.85
- pKi [4]: 6.06
- pKi [5]: 5.62

SMILES: CC1(C)S[C@@H]2[C@H](NC(=O)[C@H](N)c3ccccc3)C(=O)N2[C@H]1C(=O)O
- kcat/Km [6]: 6e+06 M⁻¹ s⁻¹
- Km [7]: 64 µM
- kcat [7]: 357 s⁻¹

SMILES: O=C(Cc1cccs1)N[C@@H]1C(=O)N2C(C(=O)[O-])=C(C[n+]3ccccc3)CS[C@H]12
- kcat/Km [6]: 210000 M⁻¹ s⁻¹
- Km [7]: 80 µM
- kcat [7]: 16 s⁻¹

SMILES: Cc1onc(-c2ccccc2)c1C(=O)N[C@@H]1C(=O)N2[C@@H]1SC(C)(C)[C@@H]2C(=O)O
- kcat/Km [6]: 1.9e+07 M⁻¹ s⁻¹
- Km [7]: 31 µM
- kcat [7]: 577 s⁻¹

SMILES: O=C(Cc1cccs1)N[C@@H]1C(=O)N2C(C(=O)O)=C(/C=C/c3ccc([N+](=O)[O-])cc3[N+](=O)[O-])CS[C@H]12
- kcat/Km [6]: 1e+07 M⁻¹ s⁻¹
- Km [7]: 9 µM
- kcat [7]: 94 s⁻¹

SMILES: O=C(O)[C@H]1/C(=C/CO)O[C@@H]2CC(=O)N21 [CLAVULANIC ACID]
- pKi [1]: 3.98
- pKi [2]: 4.72
- pKi [3]: 3.71
- pKi [4]: 4.35
- pKi [5]: 4.29

SMILES: C[C@]1(Cn2ccnn2)[C@H](C(=O)O)N2C(=O)C[C@H]2S1(=O)=O [TAZOBACTAM]
- pKi [1]: 3.77
- pKi [2]: 4.52
- pKi [3]: 3.23
- pKi [4]: 4.40
- MIC (Escherichia coli): 512 µg/mL
- pKi [5]: 3.57
